Holding throughout (assay type): cell-based
In data set [1] the test system is MDA-MB231, Huh-7, KKU-100 and normal human dermal fibroblast (NHDF) cell lines. The data set can be described thus: MTT cytotoxicity assay, all cell lines. Conditions: 24 h, read-out: IC50 values against all the cell lines. In a few lines:
(§1)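 Cells grown in DMEM/F12 with 10% FBS, penicillin (100 U mL−1) and streptomycin (100 μg mL−1) at 37 °C, 5% CO2, and passaged twice weekly by trypsinization. Seeded at 5 × 10^3 cells per well for 24 h, then exposed to a range of test compound concentrations for 24 h. MTT (5 mg mL−1 stock) added for 2 h, supernatant removed, formazan dissolved in DMSO, absorbance read at 540 nm, and IC50 calculated. Controls: doxorubicin (positive) and 0.75% DMSO (negative).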

For data set [2], the system named is Huh-7 (hepatocellular carcinoma) cells. The data set can be described thus: MTT cytotoxicity assay, Huh-7. The following applies: Homo sapiens, Huh-7, 24 h, read-out: Cytotoxic activity, IC50, Huh-7. A digest of the protocol:
as §1
For orientation: Formazan colour is commonly taken as a measure of viable cells.

Data set [3] relates to KKU-100 (cholangiocarcinoma) cells. Put plainly: MTT cytotoxicity assay, KKU-100. Conditions: Homo sapiens, KKU100, 24 h, read-out: Cytotoxic activity, IC50, KKU-100. A digest of the protocol:
as §1

Data set [4] can be described thus: MTT cytotoxicity assay, NHDF. The following applies: human, normal human dermal fibroblasts (NHDF). A digest of the protocol: as §1
The test system of data set [5] is MDA-MB231 (breast) cells. Put plainly: MTT cytotoxicity assay, MDA-MB231. The following applies: Homo sapiens, MDA-MB-231, 24 h, read-out: Cytotoxic activity, IC50, MDA-MB231. A digest of the protocol:
as §1

For two compounds, IC50 results are on record in publication PMC9590589 (RSC Advances, 2022).

The term IC50 denotes the concentration that gives 50% inhibition. As to `CC(C)=CCOc1ccc(-c2coc3cc(OCC=C(C)C)cc(O)c3c2=O)cc1` [Compound 9, 7,4′-di-O-prenylgenistein], the IC50 in data set [1], in data set [2], in data set [3] and in data set [5] was > 100 µM in each case. In data set [4], the IC50 at 24 h was > 100 µM.

As to `COc1cccc2c1C(=O)c1c(O)c3c(c(O)c1C2=O)C[C@@](O)(C(=O)CO)C[C@@H]3O[C@H]1C[C@H](N)[C@H](O)[C@H](C)O1` [Doxorubicin, reference compound], the IC50 in data set [3] is 1.9 µM. The same compound came in with an IC50 at 24 h in data set [4] of 5 µM.
